Bioassay records from PubChem BioAssay.
MsrA inh: bovine MsrA inhibition; purified bovine MsrA, absorbance read-out; inhibition, % at 15.5 µM; actives 0.75% (n = 360,000); AID 651718
MsrA act: activates bovine MsrA enzyme; activation, % at 10.6 µM; AID 602163; purified bovine MsrA, absorbance read-out; actives 0.3% (n = 360,000); in the data active means activation above about 7.5%
ASAP1 GAP inh: ASAP1 ArfGAP inhibition | actives 0.19% (n = 360,000) | inhibition, % at 16.5 µM | ASAP1-stimulated ARF1 GTP hydrolysis, GDP FP detection | AID 624377 | Q9ULH1; in the data active means inhibition above about 25%
Target sequence (Q9ULH1 325-724 limits assumed): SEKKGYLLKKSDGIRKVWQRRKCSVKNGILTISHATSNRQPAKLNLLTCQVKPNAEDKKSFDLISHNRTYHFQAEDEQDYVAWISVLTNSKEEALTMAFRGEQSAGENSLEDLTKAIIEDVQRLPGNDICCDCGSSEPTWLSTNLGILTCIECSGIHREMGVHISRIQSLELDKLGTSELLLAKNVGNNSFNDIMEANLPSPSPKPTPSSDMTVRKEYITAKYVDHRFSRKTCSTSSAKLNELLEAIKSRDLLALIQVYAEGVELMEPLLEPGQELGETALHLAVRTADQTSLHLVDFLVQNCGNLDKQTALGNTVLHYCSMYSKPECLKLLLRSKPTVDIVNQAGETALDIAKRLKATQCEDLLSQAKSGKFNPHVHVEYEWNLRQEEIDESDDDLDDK
ARFGAP1 inhibitor: rat ARFGAP1 inhibition | actives 0.26% (n = 360,000) | inhibition, % at 16.5 µM | Q62848 | Arfgap1-stimulated ARF1 GTP hydrolysis, GDP FP detection;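 active means inhibition above a per-plate limit, mean inhibition of low control wells plus 3 SD, cut at about 25% in these data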
Target sequence (Q62848 1-136 limits assumed): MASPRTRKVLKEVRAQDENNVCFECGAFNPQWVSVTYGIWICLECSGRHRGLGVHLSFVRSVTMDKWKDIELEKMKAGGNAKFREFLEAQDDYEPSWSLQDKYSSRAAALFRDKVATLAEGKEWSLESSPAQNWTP
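system = rat Arfgap1 catalytic domain, aa 1-136 | technique = FP, GDP Alexa 633 tracer displaced from anti-GDP antibody, 620/688 nm | compound = one concentration, 16.5 µM, DMSO 1.26% | medium = HEPES-based buffer, pH 7.5 | timing = compound-enzyme preincubation 20 min, reaction 120 min, detection 60 min, 25 °C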
MsrA conf: bovine MsrA inhibition, confirmed; shares compounds with MsrA inh; purified bovine MsrA, absorbance read-out; inhibition, % at 15.5 µM; actives 41% (n = 2,300);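 further: coupled to thioredoxin reductase with NADPH and selenocystamine and DMSO as substrate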
A number is an active result; . = inactive; / = not tested or not shown; ! = a repeat was not active. Compounds with a hit are over-represented: about 1.4% of the library has one in this group of screens. Unless noted, no stated cut-off is given here; in the data, active means inhibition above about 4.5%; inactive means the rest.

SMILES | MsrA inh | MsrA act | ASAP1 GAP inh | ARFGAP1 inhibitor | MsrA conf
CCOC(=O)c1ccc(S(=O)(=O)N2CCN(CCc3ccncc3)CC2)cc1 | . | . | . | . | /
CC(=O)c1ccc(OCc2nnn(CC(=O)O)c2-c2ccccc2)cc1 | . | . | . | . | /
COc1cc(/C=C(/C(=O)c2cccs2)c2nc3ccccc3[nH]2)cc(OC)c1O | 5.5 | . | . | . | .
CCOc1ccc(N2CC(C(=O)NCCN3C(=O)S/C(=C/c4cccnc4)C3=O)CC2=O)cc1 (configuration not stated) | 5.0 | . | . | . | .
O=C(Nc1ccc(Cl)cn1)c1ccccc1[N+](=O)[O-] | . | . | . | . | /
COc1cccc(/C=N/NC(=O)c2cccc(N3CCCC3=O)c2)c1 | . | . | . | . | /
COCCCNc1oc(/C=C/c2ccccc2)nc1C#N | 5.9 | . | . | . | .
COc1ccc(/C=C(/NC(=O)c2ccccc2)C(=O)N/N=C/c2ccncc2)cc1 | 6.0 | . | . | . | 4.9
COc1cc(/C=C2/NC(=O)NC2=O)cc(Br)c1OCc1cccc(C(=O)O)c1 | 5.9 | . | . | . | .
CCN(CC)c1ccc(C=Nc2cccc(S(=O)(=O)N3CCOCC3)c2)c(O)c1 | 5.8 | . | . | . | 5.2
CCCCOCP(=O)(CC)COCCCC | . | . | . | . | /
O=C(CCN1C(=O)/C(=C\c2ccccc2)SC1=S)Nc1ccc(C(=O)O)cc1 | . | . | . | . | /
COc1ccc(N2CCN(C(=O)COC(=O)COc3cc(C)cc(C)c3)CC2)cc1 | . | . | . | . | /
CCOC(=O)/C(C#N)=C/c1cn(CCC(=O)O)nc1-c1ccccc1 | . | . | . | . | /
Cc1cccc2nc(-c3cccc(NC(=O)Cc4ccccc4)c3)cn12 | . | . | . | . | /
C#CCN1C(=O)C(O)(CC(=O)/C=C/C=C/c2ccccc2)c2ccccc21 (configuration not stated) | . | . | . | . | /
O=C(N/N=C/c1ccc(O)c([N+](=O)[O-])c1)C(O)(c1ccccc1)c1ccccc1 | 6.4 | . | . | . | 4.9
COc1cccc(CN2CCC2(C)C(=O)Nc2ccc(C)c(O)c2)c1F (configuration not stated) | . | . | . | . | /
COCCn1c(SCC(=O)c2c(N)n(C3CC3)c(=O)[nH]c2=O)nnc1-c1ccc(Cl)cc1 | 6.0 | . | . | . | .
C=C(C)COc1ccc(-c2n[nH]c(C)c2-c2ccc(OC)c(OC)c2)c(O)c1 | . | . | . | . | /
CC(C)CCNC(=O)C1CC(c2ccccc2C(F)(F)F)=NO1 (configuration not stated) | . | . | . | . | /
Cc1ccccc1-c1cnc(C(O)c2ccc(C(C)(C)C)cc2)[nH]1 (configuration not stated) | . | . | . | . | /
Cc1ccc(/C=N/NC(=S)NC2CCS(=O)(=O)C2)cc1 (configuration not stated) | . | . | . | . | /
O=C(N/C(=C/c1ccc(Cl)cc1)c1nc2ccccc2[nH]1)c1ccco1 | . | . | . | . | /
CCOC(=O)Cn1cc(/C=C(/C#N)C(=O)NC(C)C)c2ccccc21 | . | . | . | . | /
SMILES | MsrA inh | MsrA act | ASAP1 GAP inh | ARFGAP1 inhibitor | MsrA conf
CCOc1ccc(/C=C(\C)C(=O)c2c(C)cc(C)[nH]c2=O)cc1 | 6.2 | . | . | . | .
COc1ccc(CC(=O)NCc2ccc3c(c2)OCO3)cc1 | . | . | . | . | /
O=C(NN=Cc1ccc(F)c(F)c1)c1ccc(NS(=O)(=O)c2cccs2)cc1 | . | . | . | . | /
Cc1csc2ncc(C(=O)N3c4ccccc4CC3C)c(=O)n12 (configuration not stated) | 6.4 | . | . | . | .
Cc1cccn2c(=O)c3cc(C(=O)NCCN4CCOCC4)c(=N)n(CCCN4CCOCC4)c3nc12 | 5.4 | . | . | . | .
O=C(c1ccccc1)c1ccc(O)cc1O | 5.6 | . | . | . | .
O=C1C(Cl)=C(NCCc2ccccc2)C(=O)N1CCc1ccccc1 | . | . | . | . | /
O=C(CCN1C(=O)S/C(=C/c2ccccc2)C1=O)Nc1ccc(O)c(C(=O)O)c1 | 6.5 | . | . | . | .
C/C(CCC(C)C)=N\Nc1ccc(S(N)(=O)=O)cc1[N+](=O)[O-] | 10 | . | . | . | 7.8
COc1ccc(-n2c(O)cnc2Nc2nc(C)cc(C)n2)cc1OC | 15 | . | . | . | 6.5
CC(O)CNc1cc(N)c([N+](=O)[O-])cc1[N+](=O)[O-] (configuration not stated) | 5.2 | . | . | . | 6.2
CCOC(=O)c1ccc(-c2ccc(/C=N/NC(=O)Cc3nnc(N)s3)o2)cc1 | . | . | . | . | /
O=C(O)CSc1nc(-c2cccs2)cc(C(F)(F)F)n1 | . | . | . | . | /
Cc1ccc(NC(=S)C2=C(O)c3ccccc3N(C)S2(=O)=O)cc1 | 4.8 | . | . | . | .
CCN(CC)C(=O)C1=C(C)N(CCC2=CCCCC2)C(=O)C(CC(=O)NC(c2ccccc2)c2ccccc2)C1 (configuration not stated) | . | . | . | . | /
Cc1nc2ccc(NC(=O)c3cc([N+](=O)[O-])cc([N+](=O)[O-])c3Cl)cc2s1 | 5.5 | . | . | . | .
Cc1ccc(/C=N\NC(=O)/C(=C\Nc2nccc(C)n2)NC(=O)c2ccccc2)cc1 | 5.9 | . | . | . | 6.0
COc1ccc(C=CC(C)=NNC(=O)c2ccncc2)cc1 | 5.3 | . | . | . | 6.0
COc1ccc(C(=O)N/C(=C/c2cccs2)c2nc3ccccc3[nH]2)cc1OC | 5.3 | . | . | . | .
CCOC(=O)C(=CNc1cccc(N)n1)C(=O)OCC | 6.5 | . | . | . | 4.8
COC(=O)c1[nH]c2c(c1C(=O)OC)CCc1ccccc1-2 | 5.6 | . | . | . | .
O=C(N[C@H]1c2ccccc2C[C@H]1O)[C@H]1O[C@@H](n2ccc(=O)[nH]c2=O)[C@H](O)[C@@H]1O | . | . | . | . | /
COc1cc(C(=O)NC2CCN(CC(=O)Nc3cccc(C)c3C)CC2)cc(OC)c1OC | . | . | . | . | /
COc1ccc(N=Nc2cc(OC)c(N)cc2OC)cc1 | . | . | . | . | /
CCOc1cc(/C=C(/C#N)c2ccc(F)cc2)ccc1OCc1ccc(C(=O)O)o1 | 6.7 | . | . | . | .
SMILES | MsrA inh | MsrA act | ASAP1 GAP inh | ARFGAP1 inhibitor | MsrA conf
CN1C(=O)/C(=C/c2ccccc2OCc2ccc(C(=O)O)cc2)NC1=S | . | . | . | . | /
Cc1c(OCc2ccc(C(=O)O)o2)ccc2c3c(c(=O)oc12)CCC3 | 4.8 | . | . | . | .
N#Cc1ccc(C(=O)N/N=C/c2cn(CC(=O)O)c3ccccc23)c(F)c1 | 6.8 | . | . | . | .
CNc1nc(NC#N)nc(SC)n1 | . | . | . | . | /
O=C(O)COc1ccccc1/C=N/Nc1ccc(S(=O)(=O)N2CCOCC2)cc1[N+](=O)[O-] | 4.9 | . | . | . | .
O=C(Cc1ccc2cccnc2c1)c1ccc(O)cc1O | 5.0 | . | . | . | .
O=C(C(=O)N1CCN(C(=O)c2ccccc2C(F)(F)F)CC1)c1cccc(C(F)(F)F)c1 | . | / | . | . | /
O=C(N/N=C/c1cccs1)c1ccc(NC(=O)c2ccccc2Cl)cc1 | 4.8 | . | . | . | .
O=C(Nc1nc2cc3c(cc2s1)OCCO3)c1ccco1 | 4.7 | . | . | . | 4.7
